Four compounds from ChEMBL document CHEMBL1144714, “Reaction of rosmarinic acid with nitrite ions in acidic conditions: discovery of nitro- and dinitrorosmarinic acids as new anti-HIV-1 agents” (J Med Chem, 2008) can be followed below.

Data set [1] has as its target T1, Human immunodeficiency virus type 1 integrase (Human immunodeficiency virus 1, UniProt Q7ZJM1). As to the kind of experiment: Inhibition of HIV1 integrase using labelled oligonucleotide substrate in presence of bovine serum albumin by ELISA. Background: In an ELISA, binding on a coated surface is turned into a signal by an enzyme label.
The target of data set [2] is T1, Human immunodeficiency virus type 1 integrase. In words: Inhibition of HIV1 integrase using labelled oligonucleotide substrate by ELISA.
Data set [3] shares this target. In words: Inhibition of HIV1 integrase using labelled U5A/U5B double stranded DNA substrate.
The target is the same in data set [4]. In words: Inhibition of HIV1 integrase 3'-processing activity using labelled oligonucleotide substrate by ELISA.
For data set [5] the target is unchanged. In words: Inhibition of HIV1 integrase strand transfer activity using labelled oligonucleotide substrate by ELISA.
In data set [6] the test system is Human immunodeficiency virus 1. As to the kind of experiment: Antiviral activity against HIV1 3B infected in human MT4 cells assessed as reduction of virus-induced cytopathogenicity by MTT assay. It is filed as functional, organism-based. To be noted: Human immunodeficiency virus 1, 3B. The method, boiled down:
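MT-4 lymphocytes infected with 100–300 CCID50 of HIV-1 IIIB stock (CCID50 titrated on MT-4 cells), in the presence of 5-fold serial compound dilutions. Protection against virus-induced cytopathic effect read by MTT reduction to formazan, measured spectrophotometrically. EC50 = concentration giving 50% protection against CPE.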
On the technique in general: Protection from cytopathic effect is a common read-out in antiviral testing.

Data set [7] is described as follows: Cytotoxicity against human MT4 cells by MTT method. The class given is cell-based. The method, boiled down: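 Uninfected MT-4 lymphocytes run in parallel with the antiviral assay, with 5-fold serial compound dilutions. Viability read by MTT reduction to formazan, measured spectrophotometrically. CC50 = concentration reducing MT-4 viability by 50%.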
A general note: Formazan colour is commonly taken as a measure of viable cells.

A short description of data set [8]: Selectivity index, ratio of CC50 for human MT4 cells to EC50 for HIV1 3B. The class given is functional. In short, it runs like this: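 Ratio CC50/EC50 from parallel MT-4/MTT assays. CC50 comes from uninfected MT-4 cells and EC50 from MT-4 cells infected with 100–300 CCID50 of HIV-1 IIIB. Both assays used 5-fold serial dilutions.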
A further data set has as its target Albumin (Bos taurus, UniProt P02769). In words: Binding affinity to BSA by fluorescence quenching assay. It is filed as ADME. To be noted: cattle, isolated protein. The method, boiled down: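 BSA tryptophan fluorescence quenching at pH 7.4 on binding of the compound. Data fitted as Stern–Volmer plots, and the slope of the linear fit was taken as the quenching constant.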

Data set [9] deals with Human immunodeficiency virus type 1 reverse transcriptase (Human immunodeficiency virus 1, UniProt Q72547). In words: Inhibition of HIV1 reverse transcriptase.

SMILES strings stand for the structures.

T1 sequence (Q7ZJM1 whole entry): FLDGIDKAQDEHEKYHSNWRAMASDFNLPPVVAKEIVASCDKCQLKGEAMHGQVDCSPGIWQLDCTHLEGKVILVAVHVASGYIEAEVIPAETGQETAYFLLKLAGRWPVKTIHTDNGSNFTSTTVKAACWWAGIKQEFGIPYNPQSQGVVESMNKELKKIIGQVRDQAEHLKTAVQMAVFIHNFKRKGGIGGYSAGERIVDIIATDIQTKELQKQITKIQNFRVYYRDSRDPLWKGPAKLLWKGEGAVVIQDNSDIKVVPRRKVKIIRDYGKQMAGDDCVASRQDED
Albumin, sequence (P02769 whole entry): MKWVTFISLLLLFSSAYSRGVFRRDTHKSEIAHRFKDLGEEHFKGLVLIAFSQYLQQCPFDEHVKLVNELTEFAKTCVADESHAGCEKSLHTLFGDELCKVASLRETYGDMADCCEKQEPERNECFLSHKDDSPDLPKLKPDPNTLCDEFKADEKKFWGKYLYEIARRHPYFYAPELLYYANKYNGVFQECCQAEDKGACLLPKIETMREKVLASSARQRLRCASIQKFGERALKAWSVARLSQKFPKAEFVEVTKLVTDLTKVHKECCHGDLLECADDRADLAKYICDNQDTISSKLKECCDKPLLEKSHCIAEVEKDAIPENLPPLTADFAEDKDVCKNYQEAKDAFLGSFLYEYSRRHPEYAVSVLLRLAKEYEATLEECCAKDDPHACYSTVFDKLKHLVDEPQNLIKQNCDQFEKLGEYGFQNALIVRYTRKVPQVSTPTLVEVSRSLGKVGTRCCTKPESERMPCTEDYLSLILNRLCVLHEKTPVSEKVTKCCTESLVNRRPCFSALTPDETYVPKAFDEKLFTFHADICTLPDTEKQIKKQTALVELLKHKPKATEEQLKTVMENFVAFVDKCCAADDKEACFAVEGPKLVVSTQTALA

For `O=C(/C=C/c1ccc(O)c(O)c1)O[C@H](Cc1cc(O)c(O)cc1[N+](=O)[O-])C(=O)O`, the IC50 (commonly the point on the concentration scale where inhibition reaches its midpoint) in data set [1] was 54.7 µM; in data set [2], 1.4 µM; in [3], 0.026 µM; in data set [4], > 247 µM; in data set [5], 3.7 µM. The concentration giving a half-maximal response (EC50) (usually the concentration at which the effect is half-maximal) in data set [6] stood at 39 µM. For the same compound, the CC50 (in general, the concentration that lowers cell viability or growth by half) in [7] is 160 µM. For the same compound, the “Ratio CC50/EC50” value in [8] was found to be 4. Besides, the K at Albumin is on record as 17460 10^3/M.

Consider `O=C(/C=C/c1cc(O)c(O)cc1[N+](=O)[O-])O[C@H](Cc1cc(O)c(O)cc1[N+](=O)[O-])C(=O)O`, for which the 50% inhibitory concentration (IC50) in data set [1] was 20.8 µM; in data set [2] it was 0.15 µM; in [3], 0.03 µM; in [4] it was 52.2 µM; in data set [5] it was 0.07 µM. In addition, in [6], the EC50 stood at 12 µM. Besides, the CC50 in [7] amounted to 45.5 µM. For the same compound, in data set [8], the “Ratio CC50/EC50” value is 3.8. In addition, the K on Albumin is on record as 3300 10^3/M.

With `O=C(NCc1ccc(F)cc1)c1nc(N2CCCCS2(=O)=O)c2cccnc2c1O`, in [7], the CC50 was 2.2 µM. In addition, in [8], the “Ratio CC50/EC50” value came to 457.

As to `O=C(/C=C/c1ccc(O)c(O)c1)O[C@H](Cc1ccc(O)c(O)c1)C(=O)O` [ROSMARINIC ACID], the IC50 was 63.5 µM in data set [1] and 100 µM in data set [9]. The EC50 in [6] was > 55 µM. The compound further displayed a CC50 in data set [7] of 55 µM.
